Published values of several laboratories.
Each line is one published result; the experiments were not run side by side.
Observed: cell growth or viability

Structure (SMILES) | cell line | test | conditions | measurement | result
CCC(=O)N1CCN(c2ccc(-n3c(=O)ccc4cnc5ccc(-c6cnc7ccccc7c6)cc5c43)cc2C(F)(F)F)CC1 | MB002 |  | 7 days | IC50 | 15.4 nM
CO[C@]1(C(=O)N[C@@H](C)c2ccc(-n3cc(F)cn3)nc2)CC[C@H](c2nc(C)cc(Nc3cc(C)[nH]n3)n2)CC1 | BT-474 | ATP luminescence | 72 h | GI50 | > 10000 nM
CCCCCCCCCC(=O)N[C@@H](Cc1c[nH]c2ccccc12)C(=O)N[C@H](CC(N)=O)C(=O)N[C@@H](CC(=O)O)C(=O)N[C@@H]1C(=O)NCC(=O)N[C@@H](CCCNC(=O)CCC(=O)N2Cc3ccccc3-c3c(nnn3CCC[C@H](NC(=O)CCCCC[N+]3=C(C=CC4=CC(=CC=C5N(C)c6ccccc6C5(C)C)CCC4)C(C)(C)c4ccccc43)C(=O)NCCCCNC(=O)CCC(=O)N3Cc4ccccc4-c4c(nnn4CCOCCOCCOCCNC(=O)CN4CCN(CC(=O)NCCNC(=O)c5cccc(O)c5O)CCN(CC(=O)NCCNC(=O)c5cccc(O)c5O)CCN(CC(=O)NCCNC(=O)c5cccc(O)c5O)CC4)-c4ccccc43)-c3ccccc32)C(=O)N[C@@H](CC(=O)O)C(=O)N[C@H](C)C(=O)N[C@@H](CC(=O)O)C(=O)NCC(=O)N[C@H](CO)C(=O)N[C@@H]([C@H](C)CC(=O)O)C(=O)N[C@@H](CC(=O)c2ccccc2N)C(=O)O[C@@H]1C | KB 3-1 | WST-1 |  | Kb | > 64000 nM
COc1cc(Nc2nccc(-c3cnn4nc(OC)ccc34)n2)cc(C(F)(F)F)c1 | SK-LU-1 | ATP luminescence |  | IC50 | 1100 nM
CC(=NN=c1[nH]c(C)cs1)c1c(O)c2ccccc2oc1=O | human Skin fibroblast | MTT | 48 h | IC50 | > 100000 nM
COc1c(C)cnc(Cn2cnc3c(Cl)nc(N)nc32)c1C | MB002 |  | 7 days | IC50 | 97.4 nM
CC(=O)Nc1cccc(-n2c(=O)n(C3CC3)c(=O)c3c(Nc4ccc(I)cc4F)n(C)c(=O)c(C)c32)c1 | Calu-6 | resazurin | 6.25 nM, 72 h | viability | 74.2%
O=C(NO)c1ccc(CN(c2cnccn2)c2cnccn2)cc1 | B16-F10 |  |  | GI50 | > 20000 nM
CC(=O)c1c(C)c2cnc(Nc3ccc(N4CCNCC4)cn3)nc2n(C2CCCC2)c1=O | BT-474 | resazurin |  | GI50 | 200 nM
O=C(NC[C@H](O)CO)c1ccncc1Nc1ccc(I)cc1F | MB002 |  | 7 days | IC50 | > 10000 nM
CC(C)C[C@H](NC(=O)[C@H](Cc1ccccc1)NC(=O)c1cnccn1)B(O)O | SW948 | ATP luminescence |  | IC50 | 12 nM
CC[C@]1(O)C[C@H]2CN(CCc3c([nH]c4ccccc34)[C@@](C(=O)OC)(c3cc4c(cc3OC)N(C=O)[C@H]3[C@@](O)(C(=O)OC)[C@H](OC(C)=O)[C@]5(CC)C=CCN6CC[C@]43[C@@H]65)C2)C1 | MB002 |  | 7 days | IC50 | 11.2 nM
Cc1cc2c(cc1N1C(=O)c3cccc4c(CCCO)ccc(c34)C1=O)n(C)c(=O)n2C (racemic) | SW-403 | resazurin |  | GI50 | > 10000 nM
